Assay results taken from PMC3823637 (Neuropharmacology, 2013).

How the values were obtained:
Assay type in all cases: cell-based
[1] = system: rat hypothalamic neurons (native AT1R); assay: Whole cell patch recordings from neurons in rat hypothalamic slices; conditions: for effect on Ang-(1-12)-induced depolarization / effect on Ang II-induced depolarization: antagonist/inhibitor 10 μM; for effect on Ang-(1-12)-induced depolarization: prior superfusion of slices; for effect on Ang II-induced depolarization: pretreatment of slices by superfusion
Outline: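 Coronal hypothalamic slices (250 μm, vibratome) came from Sprague-Dawley rats, 17-20 days old, of either sex, anaesthetised with 4% isoflurane. Slices were superfused with solution gassed with 95% O2/5% CO2 at 20 ± 1°C. Current-clamp whole-cell recordings were made from neurons […] to the 3rd ventricle. Peptide was puffed by nitrogen from a micropipette at 20-30 min intervals. Slices were pretreated with losartan, PD123319 or captopril at 10 μM each.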

[2] = target: T1, AT1R (Homo sapiens, UniProt P30556); assay: Ca2+-based FLIPR assay, CHO/16z25 cells transiently expressing AT1R
T1 sequence (P30556 1-359): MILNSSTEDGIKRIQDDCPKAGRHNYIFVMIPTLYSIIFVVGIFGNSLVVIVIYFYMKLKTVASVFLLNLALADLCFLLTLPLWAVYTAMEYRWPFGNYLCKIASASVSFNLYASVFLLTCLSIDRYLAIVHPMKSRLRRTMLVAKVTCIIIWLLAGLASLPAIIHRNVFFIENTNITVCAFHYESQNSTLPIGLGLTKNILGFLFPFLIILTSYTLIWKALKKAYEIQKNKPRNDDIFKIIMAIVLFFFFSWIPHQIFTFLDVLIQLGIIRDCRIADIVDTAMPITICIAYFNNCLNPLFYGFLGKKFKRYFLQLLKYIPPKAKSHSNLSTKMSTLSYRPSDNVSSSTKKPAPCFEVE

[3] = target: T1, AT1R; conditions: 10 μM losartan; 1 μM Ang II or 10 μM Ang-(1-12), 5 min

Structure (SMILES)	hypothalamic neurons depolarized of those examined ([1]; Ang II 1 mM in micropipette, pressure ejection)	membrane depolarization, mean amplitude ([1]; Ang II 1 mM in micropipette, pressure ejection, mean ± SEM, n=10)	effect on Ang-(1-12)-induced depolarization [1]	effect on Ang II-induced depolarization [1]	effect on Ca2+ response stimulated by Ang-(1-12) ([2]; 5 μM Ang-(1-12), losartan 0.1-10 μM, pre-incubated 30 min, dose-dependent)	effect on Ang II-induced Ca2+ mobilization ([2]; COS-7 and CHO cells transfected with AT1R cDNA)	effect on Ang-(1-12)- and Ang II-induced ERK responses [3]
CC[C@H](C)[C@H](NC(=O)[C@H](Cc1ccc(O)cc1)NC(=O)[C@@H](NC(=O)[C@H](CCCNC(=N)N)NC(=O)[C@@H](N)CC(=O)O)C(C)C)C(=O)N[C@@H](Cc1c[nH]cn1)C(=O)N1CCC[C@H]1C(=O)N[C@@H](Cc1ccccc1)C(=O)O [Ang II, angiotensin II]	10 of the 27	6.9 ± 0.9 mV	–	–	–	–	–
Cc1cc(Cn2cnc3c2C[C@@H](C(=O)O)N(C(=O)C(c2ccccc2)c2ccccc2)C3)ccc1N(C)C [PD-123319]	–	–	not affected	–	–	–	–
C[C@H](CS)C(=O)N1CCC[C@H]1C(=O)O [captopril]	–	–	failed to suppress	not affected	–	–	–
CCCCc1nc(Cl)c(CO)n1Cc1ccc(-c2ccccc2-c2nn[nH]n2)cc1 [losartan]	–	–	antagonized	suppressed	effectively suppressed	suppressed	inhibited
